ChEMBL document CHEMBL5260793, “Novel pyrazolo[3,4-d]pyrimidine with 4-(1H-benzimidazol-2-yl)-phenylamine as broad spectrum anticancer agents: Synthesis, cell based assay, topoisomerase inhibition, DNA intercalation and bovine serum albumin studies” (Eur J Med Chem, 2017)
Calls of active or inactive are those of the source. No cut-off for these calls is given here.

Experiments:
[1] = tested on: Panel melanoma (Carcinoma cell lines); assay: Anticancer activity against human Panel melanoma (Carcinoma cell lines) assessed as total growth inhibition incubated for 48 hrs by Sulphorhodamine B assay; type: functional
Procedure, shortened: (§1)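 NCI-60 five-dose screen. Cells in RPMI 1640 with 5% FBS and 2 mM L-glutamine were plated at 5,000–40,000 cells/well and held 24 h before dosing. Compounds came from DMSO stocks and were given at five concentrations (10-fold or ½-log dilutions) for 48 h at 37 °C. Adherent cells were TCA-fixed and stained with SRB; A515 was read. GI50 was set from growth = 50% and TGI from Ti = Tz, using Tz/C/Ti.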

[2] = tested on: Calf thymus DNA; assay: Displacement of Ethidium bromide from calf thymus DNA/EtBr complex assessed as decrease in fluorescent intensity by fluorescence based EtBr-displacement assay; type: nucleic-acid assay; conditions: Bos taurus
Procedure, shortened: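 ct-DNA (0–20 μM) was pre-mixed with ethidium bromide, diluted from a 1 mM stock. Compound was then added in 2 μM steps up to 50 μM, with mixing after each addition. Emission was recorded with excitation at 480 nm.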

[3] = tested on: Panel ovarian (Carcinoma cell lines); assay: Anticancer activity against human Panel ovarian (Carcinoma cell lines) assessed as total growth inhibition incubated for 48 hrs by Sulphorhodamine B assay; type: functional
[4] = tested on: Panel ovarian (Carcinoma cell lines); assay: Anticancer activity against human Panel ovarian (Carcinoma cell lines) assessed as cell growth inhibition incubated for 48 hrs by Sulphorhodamine B assay; type: functional; procedure, shortened: as §1
[5] = tested on: Panel melanoma (Carcinoma cell lines); assay: Anticancer activity against human Panel melanoma (Carcinoma cell lines) assessed as cell growth inhibition incubated for 48 hrs by Sulphorhodamine B assay; type: functional; procedure, shortened: as §1
[6] = tested on: Panel prostate (Carcinoma cell lines); assay: Anticancer activity against human Panel prostate (Carcinoma cell lines) assessed as total growth inhibition incubated for 48 hrs by Sulphorhodamine B assay; type: functional; procedure, shortened: as §1
[7] = tested on: Panel prostate (Carcinoma cell lines); assay: Anticancer activity against human Panel prostate (Carcinoma cell lines) assessed as cell growth inhibition incubated for 48 hrs by Sulphorhodamine B assay; type: functional; procedure, shortened: as §1
[8] = Anticancer activity against human Non-small cell lung cancer cell line assessed as total growth inhibition incubated for 48 hrs by Sulphorhodamine B assay; type: functional; procedure, shortened: as §1
[9] = tested on: Panel leukemia (Carcinoma cell lines); assay: Anticancer activity against human Panel leukemia (Carcinoma cell lines) assessed as total growth inhibition incubated for 48 hrs by Sulphorhodamine B assay; type: functional
[10] = tested on: Panel leukemia (Carcinoma cell lines); assay: Anticancer activity against human Panel leukemia (Carcinoma cell lines) assessed as lethality incubated for 48 hrs by Sulphorhodamine B assay; type: functional
[11] = tested on: Calf thymus DNA; assay: Binding affinity to calf thymus DNA assessed as maximum absorption wavelength shift at pH 7.4 at 10 uM by UV-vis absorption spectroscopy; type: nucleic-acid assay; conditions: Bos taurus
Procedure, shortened: (§2)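 Absorption titration at 300 K in a 1 cm cell, background subtracted. Compound was fixed (10 μM per legend; 20 μM in methods) with ct-DNA added up to 15–20 μM in 10 mM phosphate buffer, pH 7.4 (A260/A280 1.82). A buffer-addition control was run. K was taken from the 1/(Af−Aobs) vs 1/[DNA] fit.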

[12] = tested on: Panel colon (Carcinoma cell lines); assay: Anticancer activity against human Panel colon (Carcinoma cell lines) assessed as lethality incubated for 48 hrs by Sulphorhodamine B assay; type: functional
[13] = tested on: Panel prostate (Carcinoma cell lines); assay: Anticancer activity against human Panel prostate (Carcinoma cell lines) assessed as lethality incubated for 48 hrs by Sulphorhodamine B assay; type: functional
[14] = target: T1, DNA topoisomerase 1 (Homo sapiens) (UniProt P11387); assay: Inhibition of human DNA topoisomerase I mediated supercoiled pHOT1 plasmid DNA relaxation upto 100 uM incubated for 30 mins by ethidium bromide staining based agarose gel electrophoresis analysis
T1 sequence (whole entry): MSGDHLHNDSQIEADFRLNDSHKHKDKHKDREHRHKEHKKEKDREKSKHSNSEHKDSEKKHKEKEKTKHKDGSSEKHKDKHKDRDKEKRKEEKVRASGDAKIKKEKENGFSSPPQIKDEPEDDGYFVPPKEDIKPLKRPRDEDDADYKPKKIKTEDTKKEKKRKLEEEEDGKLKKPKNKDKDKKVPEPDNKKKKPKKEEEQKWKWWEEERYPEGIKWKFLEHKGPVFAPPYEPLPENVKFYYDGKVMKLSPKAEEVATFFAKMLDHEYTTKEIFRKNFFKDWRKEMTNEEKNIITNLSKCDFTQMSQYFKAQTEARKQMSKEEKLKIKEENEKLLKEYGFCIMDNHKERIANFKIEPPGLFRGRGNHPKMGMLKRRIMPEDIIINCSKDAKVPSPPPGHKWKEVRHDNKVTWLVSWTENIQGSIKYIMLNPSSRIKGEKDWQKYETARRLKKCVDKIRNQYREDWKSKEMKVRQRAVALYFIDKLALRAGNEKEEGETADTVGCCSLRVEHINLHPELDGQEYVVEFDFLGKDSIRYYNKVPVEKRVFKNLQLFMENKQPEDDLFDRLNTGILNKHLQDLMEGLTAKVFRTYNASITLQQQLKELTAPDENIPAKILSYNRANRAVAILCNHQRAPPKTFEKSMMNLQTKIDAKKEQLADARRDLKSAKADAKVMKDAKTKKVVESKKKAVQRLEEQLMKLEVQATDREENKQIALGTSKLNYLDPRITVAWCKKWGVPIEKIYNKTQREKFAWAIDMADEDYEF

[15] = Anticancer activity against human Non-small cell lung cancer cell line assessed as lethality incubated for 48 hrs by Sulphorhodamine B assay; type: functional
[16] = Anticancer activity against human Non-small cell lung cancer cell line assessed as cell growth inhibition incubated for 48 hrs by Sulphorhodamine B assay; type: functional; procedure, shortened: as §1
[17] = tested on: Panel breast (Carcinoma cell lines); assay: Anticancer activity against human Panel breast (Carcinoma cell lines) assessed as lethality incubated for 48 hrs by Sulphorhodamine B assay; type: functional; conditions: read-out: LC50 (the source's name)
[18] = tested on: Panel colon (Carcinoma cell lines); assay: Anticancer activity against human Panel colon (Carcinoma cell lines) assessed as cell growth inhibition incubated for 48 hrs by Sulphorhodamine B assay; type: functional; procedure, shortened: as §1
[19] = tested on: Panel breast (Carcinoma cell lines); assay: Anticancer activity against human Panel breast (Carcinoma cell lines) assessed as total growth inhibition incubated for 48 hrs by Sulphorhodamine B assay; type: functional; procedure, shortened: as §1
[20] = tested on: Calf thymus DNA; assay: Binding affinity to calf thymus DNA assessed as hypochromicity at pH 7.4 at 10 uM by UV-vis absorption spectroscopy; type: nucleic-acid assay; conditions: Bos taurus; procedure, shortened: as §2
[21] = target: Albumin (Bos taurus, UniProt P02769); assay: Binding affinity to bovine serum albumin assessed as decrease in fluorescence intensity at pH 7.4 at 0 to 30 uM by fluorescence quenching method; conditions: cattle
Albumin, sequence (P02769 whole entry): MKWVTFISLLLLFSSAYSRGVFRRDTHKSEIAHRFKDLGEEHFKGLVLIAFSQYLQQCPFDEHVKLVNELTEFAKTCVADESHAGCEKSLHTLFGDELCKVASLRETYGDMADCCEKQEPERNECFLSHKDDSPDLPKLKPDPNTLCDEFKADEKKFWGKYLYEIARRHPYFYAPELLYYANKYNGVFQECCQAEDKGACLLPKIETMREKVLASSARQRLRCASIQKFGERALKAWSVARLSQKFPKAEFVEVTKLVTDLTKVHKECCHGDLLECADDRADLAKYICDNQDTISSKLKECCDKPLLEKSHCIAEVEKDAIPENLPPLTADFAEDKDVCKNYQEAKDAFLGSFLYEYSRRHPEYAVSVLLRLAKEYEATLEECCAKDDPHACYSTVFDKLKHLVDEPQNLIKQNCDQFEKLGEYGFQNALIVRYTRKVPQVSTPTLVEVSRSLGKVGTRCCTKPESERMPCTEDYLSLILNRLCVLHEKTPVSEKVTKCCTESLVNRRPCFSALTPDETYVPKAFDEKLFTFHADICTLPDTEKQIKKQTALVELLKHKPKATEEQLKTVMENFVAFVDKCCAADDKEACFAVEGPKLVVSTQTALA

[22] = tested on: Panel breast (Carcinoma cell lines); assay: Anticancer activity against human Panel breast (Carcinoma cell lines) assessed as cell growth inhibition incubated for 48 hrs by Sulphorhodamine B assay; type: functional; procedure, shortened: as §1
[23] = tested on: Panel renal (Carcinoma cell lines); assay: Anticancer activity against human Panel renal (Carcinoma cell lines) assessed as total growth inhibition incubated for 48 hrs by Sulphorhodamine B assay; type: functional
[24] = target: DNA topoisomerase 2-alpha (Homo sapiens) (UniProt P11388); assay: Inhibition of human DNA topoisomerase II-alpha mediated supercoiled pHOT1 plasmid DNA relaxation at 75 uM incubated for 30 mins by ethidium bromide staining based agarose gel electrophoresis analysis
DNA topoisomerase 2-alpha (Homo sapiens), sequence (P11388 whole entry): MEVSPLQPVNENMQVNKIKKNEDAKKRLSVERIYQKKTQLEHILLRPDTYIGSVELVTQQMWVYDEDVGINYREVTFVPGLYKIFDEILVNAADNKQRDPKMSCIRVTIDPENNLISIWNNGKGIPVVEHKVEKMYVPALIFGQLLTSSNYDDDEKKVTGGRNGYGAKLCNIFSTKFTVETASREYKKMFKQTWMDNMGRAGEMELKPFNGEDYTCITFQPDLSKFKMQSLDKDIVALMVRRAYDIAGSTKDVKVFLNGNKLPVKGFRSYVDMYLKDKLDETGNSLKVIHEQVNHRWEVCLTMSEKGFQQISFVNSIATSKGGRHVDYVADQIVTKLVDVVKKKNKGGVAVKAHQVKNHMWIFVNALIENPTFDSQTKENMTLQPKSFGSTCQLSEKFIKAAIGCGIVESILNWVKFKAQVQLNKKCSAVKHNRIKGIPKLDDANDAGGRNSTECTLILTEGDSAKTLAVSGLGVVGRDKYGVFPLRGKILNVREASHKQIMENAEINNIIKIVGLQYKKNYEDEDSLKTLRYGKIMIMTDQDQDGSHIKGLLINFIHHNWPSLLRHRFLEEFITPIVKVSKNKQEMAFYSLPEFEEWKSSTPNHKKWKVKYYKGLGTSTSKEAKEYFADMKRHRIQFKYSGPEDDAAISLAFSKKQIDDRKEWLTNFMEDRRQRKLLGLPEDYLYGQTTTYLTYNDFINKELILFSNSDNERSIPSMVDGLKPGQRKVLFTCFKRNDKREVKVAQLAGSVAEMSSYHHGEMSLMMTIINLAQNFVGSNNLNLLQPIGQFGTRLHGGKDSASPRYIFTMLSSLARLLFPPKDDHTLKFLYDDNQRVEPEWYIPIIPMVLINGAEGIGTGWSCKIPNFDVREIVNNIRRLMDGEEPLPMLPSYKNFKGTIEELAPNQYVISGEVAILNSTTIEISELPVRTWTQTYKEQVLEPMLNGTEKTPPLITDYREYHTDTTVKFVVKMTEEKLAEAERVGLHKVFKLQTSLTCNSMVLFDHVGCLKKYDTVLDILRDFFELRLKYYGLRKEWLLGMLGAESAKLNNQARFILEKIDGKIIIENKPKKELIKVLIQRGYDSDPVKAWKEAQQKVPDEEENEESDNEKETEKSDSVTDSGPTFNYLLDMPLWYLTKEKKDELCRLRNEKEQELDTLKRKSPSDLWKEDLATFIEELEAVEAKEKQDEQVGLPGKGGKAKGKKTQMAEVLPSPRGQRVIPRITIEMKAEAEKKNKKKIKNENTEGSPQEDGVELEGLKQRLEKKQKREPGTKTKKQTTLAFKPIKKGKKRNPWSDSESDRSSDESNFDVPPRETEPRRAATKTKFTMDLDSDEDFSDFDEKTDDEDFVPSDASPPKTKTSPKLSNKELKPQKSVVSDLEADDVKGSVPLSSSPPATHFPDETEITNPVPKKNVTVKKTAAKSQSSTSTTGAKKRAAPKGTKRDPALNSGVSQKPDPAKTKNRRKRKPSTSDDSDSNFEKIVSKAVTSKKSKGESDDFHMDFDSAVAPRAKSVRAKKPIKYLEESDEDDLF
Procedure, shortened: (§3)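 Reaction buffer: 50 mM Tris-Cl pH 8.0, 120 mM KCl, 10 mM MgCl2, 0.5 mM ATP, 0.5 mM DTT. Each reaction held 500 ng supercoiled pHOT1 and 1 U human Topo IIα, with compound at 10–100 μM, for 30 min at 37 °C. Reactions were stopped with glycerol/EDTA/bromophenol blue, run on 1% agarose in TBE, and stained with ethidium bromide. Etoposide 25 μM was the positive control.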

[25] = tested on: Panel colon (Carcinoma cell lines); assay: Anticancer activity against human Panel colon (Carcinoma cell lines) assessed as total growth inhibition incubated for 48 hrs by Sulphorhodamine B assay; type: functional; procedure, shortened: as §1
[26] = target: DNA topoisomerase 2-alpha (Homo sapiens) (UniProt P11388); assay: Inhibition of human DNA topoisomerase II-alpha mediated supercoiled pHOT1 plasmid DNA relaxation at 100 uM incubated for 30 mins by ethidium bromide staining based agarose gel electrophoresis analysis; procedure, shortened: as §3
[27] = tested on: Panel leukemia (Carcinoma cell lines); assay: Anticancer activity against human Panel leukemia (Carcinoma cell lines) assessed as cell growth inhibition incubated for 48 hrs by Sulphorhodamine B assay; type: functional; procedure, shortened: as §1
[28] = tested on: Panel renal (Carcinoma cell lines); assay: Anticancer activity against human Panel renal (Carcinoma cell lines) assessed as cell growth inhibition incubated for 48 hrs by Sulphorhodamine B assay; type: functional; procedure, shortened: as §1
[29] = tested on: Panel CNS (Carcinoma cell lines); assay: Anticancer activity against human Panel CNS (Carcinoma cell lines) assessed as cell growth inhibition incubated for 48 hrs by Sulphorhodamine B assay; type: functional; procedure, shortened: as §1
[30] = tested on: Panel ovarian (Carcinoma cell lines); assay: Anticancer activity against human Panel ovarian (Carcinoma cell lines) assessed as lethality incubated for 48 hrs by Sulphorhodamine B assay; type: functional
[31] = tested on: Panel melanoma (Carcinoma cell lines); assay: Anticancer activity against human Panel melanoma (Carcinoma cell lines) assessed as lethality incubated for 48 hrs by Sulphorhodamine B assay; type: functional
[32] = tested on: Panel CNS (Carcinoma cell lines); assay: Anticancer activity against human Panel CNS (Carcinoma cell lines) assessed as lethality incubated for 48 hrs by Sulphorhodamine B assay; type: functional
[33] = tested on: Panel renal (Carcinoma cell lines); assay: Anticancer activity against human Panel renal (Carcinoma cell lines) assessed as lethality incubated for 48 hrs by Sulphorhodamine B assay; type: functional
[34] = tested on: Panel CNS (Carcinoma cell lines); assay: Anticancer activity against human Panel CNS (Carcinoma cell lines) assessed as total growth inhibition incubated for 48 hrs by Sulphorhodamine B assay; type: functional; procedure, shortened: as §1
[35] = target: DNA topoisomerase 2-alpha (Homo sapiens) (UniProt P11388); assay: Inhibition of human DNA topoisomerase II-alpha mediated supercoiled pHOT1 plasmid DNA relaxation at 50 uM incubated for 30 mins by ethidium bromide staining based agarose gel electrophoresis analysis; procedure, shortened: as §3

c1ccc(CNc2nc(Nc3ccc(-c4nc5ccccc5[nH]4)cc3)c3cn[nH]c3n2)cc1
TGI [1]: 4.29 µM
Activity [2]: Active
TGI [3]: 7.83 µM
GI50 [4]: 2.52 µM
GI50 [5]: 1.85 µM
TGI [6]: 9.43 µM
GI50 [7]: 2.56 µM
TGI [8]: 8.99 µM
TGI [9]: 6.43 µM
LC50 [10]: > 100 µM
Activity [11]: 264 nm
LC50 (lethal concentration, 50% cell kill) [12]: 34.7 µM
LC50 [13]: 41.8 µM
inhibition [14]: inactive
LC50 (lethal concentration, 50% cell kill) [15]: 55.3 µM
GI50 [16]: 2.54 µM
CC50 [17]: 46.3 µM
GI50 [18]: 2 µM
TGI [19]: 5.85 µM
Activity [20]: Active
Activity [21]: Active
GI50 [22]: 2.04 µM
TGI [23]: 6.16 µM
inhibition [24]: Active
TGI [25]: 5.12 µM
inhibition [26]: Active
GI50 [27]: 2.67 µM
GI50 [28]: 2.3 µM
GI50 [29]: 2.96 µM
LC50 (concentration killing 50% of cells) [30]: 41.8 µM
LC50 (lethal concentration 50) [31]: 19.3 µM
LC50 (concentration killing 50% of cells) [32]: 28.1 µM
LC50 (50% lethal concentration) [33]: 31.2 µM
TGI [34]: 16.7 µM
inhibition [35]: Active

CC[C@H](CO)Nc1nc(NCc2ccccc2)c2ncn(C(C)C)c2n1 [SELICICLIB]
TGI [1]: 57.6 µM
GI50 [4]: 29.3 µM
GI50 [5]: 14.8 µM
TGI [6]: 81.5 µM
GI50 [7]: 17.9 µM
TGI [8]: 84.8 µM
GI50 [16]: 23.6 µM
GI50 [18]: 24.8 µM
TGI [19]: 73 µM
GI50 [22]: 22.7 µM
TGI [25]: 84.9 µM
GI50 [27]: 37.5 µM
GI50 [28]: 24.9 µM
GI50 [29]: 24.7 µM
TGI [34]: 82.2 µM

c1ccc2[nH]c(-c3ccc(Nc4nc(N5CCCC5)nc5[nH]ncc45)cc3)nc2c1
TGI [1]: 1.53 µM
Activity [2]: Active
TGI [3]: 2.73 µM
GI50 [4]: 1.1 µM
GI50 [5]: 0.67 µM
TGI [6]: 3.14 µM
GI50 [7]: 1.37 µM
TGI [8]: 3.17 µM
TGI [9]: 6.7 µM
LC50 [10]: 31.8 µM
Activity [11]: 259 nm
LC50 (lethal concentration, 50% cell kill) [12]: 2.23 µM
LC50 [13]: 20.6 µM
inhibition [14]: inactive
LC50 (lethal concentration, 50% cell kill) [15]: 11.5 µM
GI50 [16]: 1.08 µM
CC50 [17]: 6.35 µM
GI50 [18]: 2.32 µM
TGI [19]: 2.08 µM
Activity [20]: Active
Activity [21]: Active
GI50 [22]: 0.73 µM
TGI [23]: 2.67 µM
inhibition [24]: Active
TGI [25]: 5.88 µM
inhibition [26]: Active
GI50 [27]: 2.38 µM
GI50 [28]: 1.22 µM
GI50 [29]: 0.86 µM
LC50 (concentration killing 50% of cells) [30]: 6.85 µM
LC50 (lethal concentration 50) [31]: 4.32 µM
LC50 (concentration killing 50% of cells) [32]: 4.17 µM
LC50 (50% lethal concentration) [33]: 7.04 µM
TGI [34]: 2.01 µM
inhibition [35]: Active

c1ccc2[nH]c(-c3ccc(Nc4nc(N5CCOCC5)nc5[nH]ncc45)cc3)nc2c1
Activity [11]: 260 nm
inhibition [14]: inactive
Activity [20]: Active
Activity [21]: Active
inhibition [24]: Active
inhibition [26]: Active
inhibition [35]: Active

NCCNc1nc(Nc2ccc(-c3nc4ccccc4[nH]3)cc2)c2cn[nH]c2n1
Activity [11]: 259 nm
inhibition [14]: inactive
Activity [20]: Active
Activity [21]: Active
inhibition [24]: Active
inhibition [26]: Active
inhibition [35]: Active
